The values below come from ChEMBL document CHEMBL3580577, “Fragment-based exploration of binding site flexibility in Mycobacterium tuberculosis BioA” (J Med Chem, 2015).

Assay [1] deals with Mycobacterium tuberculosis. The experiment in a line: Antimycobacterial activity against Mycobacterium tuberculosis H37Rv assessed as growth inhibition after 9 days by Whole cell growth assay in presence of 1000 nM biotin. It is filed as functional, organism-based. The settings on record: 216 h. The method in brief: (§1)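 Virulent H37Rv wild type pregrown in Sauton's medium with 1000 nM biotin to OD580 1.0–1.2, washed twice in biotin-free Sauton's medium, and seeded at OD580 0.03 in biotin-free medium or with 1000 nM biotin added. Compounds were tested at 2-fold dilutions, 1000 to 3.9 µM final, against no-compound controls. OD read after nine days at 37 °C, in triplicate; MIC calculated.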

For assay [2], the system named is Mycobacterium tuberculosis. The experiment in a line: Antimycobacterial activity against Mycobacterium tuberculosis BioA-UE strain assessed as growth inhibition after 9 days by Whole cell growth assay in presence of 1000 nM biotin. It is filed as functional, organism-based. The settings on record: 216 h. The essentials:
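Mtb BioA-underexpressing strain pregrown in Sauton's medium with 1000 nM biotin to OD580 1.0–1.2, washed twice in biotin-free Sauton's medium, and seeded at OD580 0.03 in medium with 1000 nM biotin plus 200 ng/mL anhydrotetracycline. Compounds were tested at 2-fold serial dilutions, 1000 to 3.9 µM final, against no-compound controls. OD read after nine days at 37 °C, in triplicate; MIC calculated from growth.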

The test system of assay [3] is Mycobacterium tuberculosis. The experiment in a line: Inhibition of Mycobacterium tuberculosis N-terminal His-tagged BioA assessed as temperature of denaturation shift by […]. The method in brief:
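Differential scanning fluorimetry with 0.05 mg/mL holo BioA in 25 mM HEPES pH 7.5, 50 mM NaCl, 5× SYPRO Orange, and 5 mM fragment from 200 mM DMSO stock. Heated 55–100 °C in 0.5 °C steps with 60 s dwell. Tm taken at the first-derivative peak; the shift is against the mean of DMSO-only controls on the same plate. Four replicates, mean with standard error.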

Assay [4] in a line: Inhibition of Mycobacterium tuberculosis N-terminal His-tagged BioA assessed as dissociation constant by isothermal titration calorimetry. The method in brief: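 Isothermal titration calorimetry at 25 °C in 25 mM HEPES pH 7.5, 50 mM NaCl, with 100 µM PLP-saturated His-tagged BioA (E. coli-expressed) in the cell. Ligand at 1.0, 1.5 or 2.0 mM, DMSO matched, given as 2 µL injections 150 s apart with stirring at 750 rpm. First injection discarded; heats of dilution corrected. KD = 1/KA from curve fit, averaged over three replicates.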
Background: ITC needs no label: the signal is the heat of the interaction.

Assay [5] deals with Mycobacterium tuberculosis. Description: Antimycobacterial activity against Mycobacterium tuberculosis H37Rv assessed as growth inhibition after 9 days by Whole cell growth assay. Format: functional, organism-based. The settings on record: 216 h. The essentials: as §1
Assay [6] is described as follows: Inhibition of Mycobacterium tuberculosis H37Rv N-terminal His-tagged BioA using KAPA substrate by in vitro biochemical assay.

Molecules are shown by their SMILES.

Consider `CNCc1ccc(Cn2cccn2)cc1`, for which the IC50 in assay [1], in assay [2] and in assay [5] was greater than 1000 µM throughout. Further, the ΔTm (in general, the shift of the melting midpoint relative to a reference) in assay [3] is 5.3 °C. Besides, in assay [4], the Kd (usually the free concentration of one partner at which half of the binding sites on the other are occupied at equilibrium, for simple one-to-one binding) stood at 11.7 µM.

For the compound `CC(=O)Nc1ccc2c(c1)C=CC2=O`, the IC50 in assay [1], in assay [2] and in assay [5] was greater than 1000 µM throughout. Moreover, the ΔTm in assay [3] amounted to 3.6 °C. In addition, in assay [4], the dissociation constant Kd came out at 21.7 µM.

As to `NCc1nc2ccccc2s1`, the IC50 – broadly, the concentration that gives 50% inhibition – came out at 304 µM in assay [1], 368 µM in assay [2] and 250 µM in assay [5]. In assay [3], the thermal shift (ΔTm) was -6.5 °C. In addition, the dissociation constant (Kd) in assay [4] was determined as 30.3 µM.

For the compound `O=C(c1ccccc1)C1CCNCC1`, the results for the IC50 in assay [1], in assay [2] and in assay [5] were 357 µM, 260 µM and 340 µM, respectively. In assay [3], the ΔTm turned out to be 3.6 °C. Moreover, the Kd in assay [4] is 41.8 µM.

For the compound `NC(=O)c1ccc(-n2ccnc2)cc1`, the IC50 in assay [1], in assay [2] and in assay [5] was greater than 1000 µM each time. The ΔTm in assay [3] was 4.1 °C. For the same compound, the Kd in assay [4] came out at 15 µM.

Compound `O=c1cc(-c2ccccc2F)[nH]c2cc3c(cc12)OCO3` yielded an IC50 in assay [6] of 0.44 µM.

`NCc1ccc(Cn2cc(Cl)cn2)cc1`: the shift in melting temperature (ΔTm) in assay [3] is -11.9 °C. For the same compound, the dissociation constant (Kd) in assay [4] was determined as 6.8 µM.

As for `NC(=O)c1ccc(-c2ccccn2)s1`, the IC50 in assay [1] was greater than 1000 µM; in assay [2], 39.2 µM; in assay [5], 249 µM. In addition, in assay [3], the thermal shift (ΔTm) turned out to be 6.3 °C. The Kd in assay [4] is 6.9 µM.
